Test results published in ChEMBL document CHEMBL4382274, “NQO1-Selective Activated Prodrug of Triptolide: Synthesis and Antihepatocellular Carcinoma Activity Evaluation” (ACS Med Chem Lett, 2018).
pIC50: −log10 of the molar value. The source made the active and inactive calls. No cut-off for these calls is given here.

Assays:
HepG2 [1] = assay: Cytotoxicity against human HepG2 cells after 48 hrs by XTT assay; format: functional, cell-based; conditions: HepG2, 48 h
[2] = Toxicity in Balb/c nude mouse at 0.2 mg/kg, ip; format: organism-based; conditions: in vivo
[3] = biological target: T1, General transcription and DNA repair factor IIH helicase/translocase subunit XPB (Homo sapiens, UniProt P19447); assay: Inhibition of […] ATPase activity in human HeLa cell nuclear extracts; format: cell-based
T1 sequence (P19447 whole entry): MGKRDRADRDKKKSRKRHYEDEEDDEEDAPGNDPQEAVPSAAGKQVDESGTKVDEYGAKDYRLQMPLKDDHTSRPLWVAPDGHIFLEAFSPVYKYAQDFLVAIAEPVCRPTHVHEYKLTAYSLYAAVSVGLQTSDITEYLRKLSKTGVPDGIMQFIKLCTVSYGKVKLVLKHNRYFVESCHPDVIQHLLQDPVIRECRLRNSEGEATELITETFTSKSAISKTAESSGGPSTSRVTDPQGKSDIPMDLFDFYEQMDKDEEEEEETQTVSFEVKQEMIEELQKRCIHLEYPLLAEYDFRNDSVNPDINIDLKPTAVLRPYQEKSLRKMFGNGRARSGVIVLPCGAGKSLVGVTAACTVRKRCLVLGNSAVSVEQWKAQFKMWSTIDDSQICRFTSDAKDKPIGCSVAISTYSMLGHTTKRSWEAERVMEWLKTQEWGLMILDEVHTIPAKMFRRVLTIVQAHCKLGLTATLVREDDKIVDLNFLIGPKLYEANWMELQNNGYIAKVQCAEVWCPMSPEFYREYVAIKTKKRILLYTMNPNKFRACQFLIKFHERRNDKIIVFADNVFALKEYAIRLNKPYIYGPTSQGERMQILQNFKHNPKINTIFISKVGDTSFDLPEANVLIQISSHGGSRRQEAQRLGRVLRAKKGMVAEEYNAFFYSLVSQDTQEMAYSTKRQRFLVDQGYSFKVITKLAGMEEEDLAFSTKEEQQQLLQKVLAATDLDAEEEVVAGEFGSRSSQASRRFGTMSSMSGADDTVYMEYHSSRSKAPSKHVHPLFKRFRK

[4] = Hepatotoxicity in Balb/c nude mouse xenografted with human HepG2 cells assessed as effect on serum ALT levels at 0.2 mg/kg, ip administered once daily for 15 days; format: toxicity, organism-based; conditions: in vivo, 360 h
Summary of the method: (§1)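 HepG2-xenografted nude mice were dosed every day for 15 days. Serum ALT, AST, creatinine and blood urea nitrogen were measured and compared with the control.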

[5] = Toxicity in Balb/c nude mouse xenografted with human HepG2 cells assessed as change in body weight at 0.2 mg/kg, ip administered once daily for 15 days measured during compound dosing; format: organism-based; conditions: in vivo, 360 h
Summary of the method: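 Xenografted nude mice (8/group) received ip doses once daily for two weeks, starting one week after HepG2 inoculation. Body weight was recorded throughout the treatment period.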

HepG2 [6] = assay: Antitumor activity against human HepG2 cells xenografted in Balb/c nude mouse assessed as reduction in tumor growth at 0.2 mg/kg, ip administered once daily for 15 days; format: functional, organism-based
Summary of the method: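 HepG2 cells were inoculated into nude mice, and daily ip dosing began one week later and ran for two weeks. Tumour volume was followed over the treatment, and tumours were weighed and imaged at the end. n = 8 mice/group; Student's t test was used against the control.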

[7] = Renal toxicity in Balb/c nude mouse xenografted with human HepG2 cells assessed as increase in serum BUN levels at 0.2 mg/kg, ip administered once daily for 15 days; format: organism-based; conditions: in vivo, 360 h; summary of the method: as §1
[8] = Hepatotoxicity in Balb/c nude mouse xenografted with human HepG2 cells assessed as effect on serum AST levels at 0.2 mg/kg, ip administered once daily for 15 days; format: toxicity, organism-based; conditions: in vivo, 360 h; summary of the method: as §1
[9] = Renal toxicity in Balb/c nude mouse xenografted with human HepG2 cells assessed as glomerular capillary loop lesions at 0.2 mg/kg, ip administered once daily for 15 days by hematoxylin and eosin staining based microscopic analysis; format: organism-based; conditions: in vivo, 360 h
Summary of the method: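 After 15 days of daily dosing, kidneys from xenografted nude mice were sectioned, H&E stained and examined at ×200 for glomerular capillary loop lesions, alongside control sections.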

Hepatocyte = assay: Cytotoxicity against primary hepatocytes (unknown origin) after 48 hrs by XTT assay; format: cell-based
[10] = Renal toxicity in Balb/c nude mouse xenografted with human HepG2 cells assessed as increase in serum creatinine levels at 0.2 mg/kg, ip administered once daily for 15 days; format: organism-based; conditions: in vivo, 360 h; summary of the method: as §1
[11] = Hepatotoxicity in Balb/c nude mouse xenografted with human HepG2 cells assessed as pathological abnormalities at 0.2 mg/kg, ip administered once daily for 15 days by hematoxylin and eosin staining based microscopic analysis; format: toxicity, organism-based; conditions: in vivo, 360 h
[12] = Hepatotoxicity in Balb/c nude mouse xenografted with human HepG2 cells assessed as effect on serum ALT levels at 0.3 to 1 mg/kg, ip administered once daily for 15 days; format: toxicity, organism-based; conditions: in vivo, 360 h
Summary of the method: (§2)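 Nude mice were dosed ip every day for 15 days at 0.2 mg/kg (reference), 0.3 mg/kg or 1.0 mg/kg. Serum ALT, AST, creatinine and BUN were measured. Kidney sections were H&E stained and examined at X200. Comparisons were made against control.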

CYP450 = CYP450 (Homo sapiens, UniProt P04798+P05177+P05181+P08684+P10632+P10635+P11509+P11712+P13584+P20813+P20815+P20853+P24462+P24903+P33260+P33261+P51589+P78329+P98187+Q02928+Q08477+Q16678+Q16696+Q5TCH4+Q6VVX0+Q7Z449+Q8TAV3+Q96SQ9+Q9HB55); assay: Half life in human liver microsomes assessed as CYP450-mediated compound degradation at 10 uM by UV-HPLC analysis; format: ADME
Summary of the method: (§3)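 Compound was incubated for 1 h in vitro in human plasma or human liver microsomes, and half-life was determined from its disappearance.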

[13] = Cmax in KM mouse at 1 mg/kg, ip administered as single dose; format: ADME, organism-based; parameters: dose 1 mg/kg, route intraperitoneal; conditions: in vivo
Summary of the method: (§4)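 Mice received a single ip dose at 1.0 mg/kg. Levels were measured in plasma, liver and kidney with a validated analytical method, and plasma was sampled over time to 2 h and beyond. Derived values were absorption, distribution and terminal half-lives, tmax, Cmax and AUC tissue/plasma ratios.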

[14] = Time at which plasma concentration stays above in vitro IC50 for antiproliferative activity against human HepG2 cells in KM mouse at 1 mg/kg, ip administered as single dose; format: organism-based; conditions: in vivo; summary of the method: as §4
[15] = Toxicity in Balb/c nude mouse at 1 mg/kg, ip; format: organism-based; conditions: in vivo
Summary of the method: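 In a preliminary experiment, nude mice were given a single ip dose of 1.0 mg/kg and observed for toxic symptoms.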

HepG2 [16] = assay: Antitumor activity against human HepG2 cells xenografted in Balb/c nude mouse assessed as reduction in tumor growth at 0.3 to 1 mg/kg, ip administered once daily for 15 days; format: functional, organism-based
Summary of the method: (§5)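 HepG2 xenograft in nude mice. Dosing began one week after cell inoculation, ip once daily for two weeks. Tumor volume was followed during treatment, tumor weight taken at the end, and body weight monitored throughout. n = 8 mice/group; Student's t test against control.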

A549 = assay: Cytotoxicity against human A549 cells after 48 hrs by XTT assay; format: functional, cell-based; conditions: A549, 48 h
[17] = Hepatotoxicity in Balb/c nude mouse xenografted with human HepG2 cells assessed as effect on serum AST levels at 0.3 to 1 mg/kg, ip administered once daily for 15 days; format: toxicity, organism-based; conditions: in vivo, 360 h; summary of the method: as §2
Keratinocyte = assay: Cytotoxicity against human keratinocytes after 48 hrs by XTT assay; format: cell-based
[18] = Distribution half life in KM mouse at 1 mg/kg, ip administered as single dose; format: ADME, organism-based; conditions: in vivo, read-out: alphat1/2; summary of the method: as §4
[19] = Tmax in KM mouse at 1 mg/kg, ip administered as single dose; format: ADME, organism-based; conditions: in vivo; summary of the method: as §4
[20] = biological target: T2, NAD(P)H dehydrogenase [quinone] 1 (Homo sapiens, UniProt P15559); assay: Prodrug activation in human HepG2 cell lysates assessed as NQO1-mediated CX-21 formation at 10 uM after 60 mins in presence of NADPH and NQO1 inhibitor dicoumarol by HPLC analysis; format: subcellular, Lysate; conditions: hepg2, 1 h
[21] = biological target: T2, NAD(P)H dehydrogenase [quinone] 1; assay: Prodrug activation in human HepG2 cell lysates assessed as NQO1-mediated triptolide formation at 10 uM up to 60 mins in presence of NADPH by HPLC analysis; format: subcellular, Lysate; conditions: hepg2, 1 h
[22] = biological target: T2, NAD(P)H dehydrogenase [quinone] 1; assay: Prodrug activation in human HepG2 cell lysates assessed as NQO1-mediated CX-21 formation at 10 uM up to 60 mins in presence of NADPH by HPLC analysis; format: subcellular, Lysate; conditions: hepg2, 1 h
[23] = Ratio of AUC in KM mouse kidney to plasma at 1 mg/kg, ip administered as single dose; format: ADME, organism-based; conditions: other tissue; summary of the method: as §4
HepG2 [24] = assay: Cytotoxicity against human HepG2 cells after 48 hrs in presence of NQO1 inhibitor dicoumarol by XTT assay; format: functional, cell-based
[25] = Hepatotoxicity in Balb/c nude mouse xenografted with human HepG2 cells assessed as pathological abnormalities at 0.3 to 1 mg/kg, ip administered once daily for 15 days by hematoxylin and eosin staining based microscopic analysis; format: toxicity, organism-based; conditions: in vivo, 360 h
HeLa = assay: Cytotoxicity against human HeLa cells after 48 hrs by XTT assay; format: functional, cell-based
[26] = Toxicity in Balb/c nude mouse xenografted with human HepG2 cells assessed as change in body weight at 0.3 to 1 mg/kg, ip administered once daily for 15 days measured during compound dosing; format: organism-based; conditions: in vivo, 360 h; summary of the method: as §5
[27] = Therapeutic index, ratio of IC50 for primary hepatocytes (unknown origin) to IC50 for human HepG2 cells; format: toxicity; conditions: primary hepatocytes (unknown origin) versus HepG2 cells, read-out: Ratio IC50
[28] = biological target: NQO1 (NAD(P)H dehydrogenase [quinone] 1) (Homo sapiens, UniProt P15559); assay: Half life in human HepG2 cell lysates assessed as NQO1-mediated compound degradation at 10 uM in presence of NADPH by HPLC analysis; format: ADME, subcellular, Lysate
[29] = Cytotoxicity against human skin fibroblasts after 48 hrs by XTT assay
[30] = Plasma concentration in KM mouse at 1 mg/kg, ip administered as single dose after 2 hrs; format: ADME, organism-based; conditions: in vivo, BLD = below limit of detection; summary of the method: as §4
carboxyl ester hydrolase = assay: Half life in human plasma assessed as carboxyl ester hydrolase-mediated compound degradation at 10 uM by UV-HPLC analysis; format: ADME, cell-free; summary of the method: as §3
[31] = Terminal half life in KM mouse at 1 mg/kg, ip administered as single dose; format: ADME, organism-based; conditions: in vivo, read-out: beta t1/2; summary of the method: as §4
[32] = Ratio of AUC in KM mouse liver to plasma at 1 mg/kg, ip administered as single dose; format: ADME, organism-based; conditions: other tissue; summary of the method: as §4
[33] = biological target: T2, NAD(P)H dehydrogenase [quinone] 1; assay: Prodrug activation in human HepG2 cell lysates assessed as NQO1-mediated triptolide formation at 10 uM after 60 mins in presence of NADPH and NQO1 inhibitor dicoumarol by HPLC analysis; format: subcellular, Lysate; conditions: hepg2, 1 h
[34] = Plasma concentration in KM mouse at 1 mg/kg, ip administered as single dose at 2 hrs post dose; format: ADME, organism-based; summary of the method: as §4
HepG2 [35] = assay: Cytotoxicity against human HepG2 cells up to 20 uM after 48 hrs by XTT assay; format: functional, cell-based

T2 sequence (P15559 whole entry): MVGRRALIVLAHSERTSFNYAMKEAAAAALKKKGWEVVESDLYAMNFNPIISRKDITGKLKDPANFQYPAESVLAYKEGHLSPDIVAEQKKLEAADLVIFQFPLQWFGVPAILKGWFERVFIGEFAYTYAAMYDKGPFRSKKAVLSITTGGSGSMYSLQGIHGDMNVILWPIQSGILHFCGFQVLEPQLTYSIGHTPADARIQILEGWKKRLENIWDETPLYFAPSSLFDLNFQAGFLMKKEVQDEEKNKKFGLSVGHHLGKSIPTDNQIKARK
NQO1 (NAD(P)H dehydrogenase [quinone] 1), sequence (P15559 whole entry): as above

SMILES: CC(C)[C@]12O[C@H]1[C@@H]1O[C@]13[C@]1(O[C@H]1C[C@H]1C4=C(CC[C@@]13C)C(=O)OC4)[C@@H]2O [TRIPTOLIDE]
- pIC50 (HepG2 [1]): 7.36
- Activity [2]: Non-Toxic
- inhibition (INH) [3]: Active
- Activity [4]: Non-Toxic
- Activity [5]: Non-Toxic
- Activity (HepG2 [6]): Active
- Activity [7]: Toxic
- Activity [8]: Non-Toxic
- Activity [9]: Toxic
- pIC50 (Hepatocyte): 7.42
- Activity [10]: Toxic
- Activity [11]: Non-Toxic

SMILES: CC1=C(C)C(=O)C(C(C)(C)CC(=O)O[C@@H]2[C@@]3(C(C)C)O[C@H]3[C@@H]3O[C@]34[C@]23O[C@H]3C[C@H]2C3=C(CC[C@@]24C)C(=O)OC3)=C(C)C1=O
- Activity [12]: Non-Toxic
- half-life at 10 µM (CYP450): > 60 min
- Cmax [13]: 243 ng/mL
- Time [14]: 40 min
- Activity [15]: Non-Toxic
- Activity (HepG2 [16]): Active
- pIC50 (A549): 7.23
- Activity [17]: Non-Toxic
- pIC50 (HepG2 [1]): 7.27
- pIC50 (Keratinocyte): < 6.00
- half-life [18]: 15.1 min
- Tmax [19]: 3 min
- inhibition (INH) [3]: Not Active
- Drug metabolism [20]: Metabolite_Notdetected
- Drug metabolism [21]: Metabolite_Detected
- Drug metabolism [22]: Metabolite_Detected
- Ratio [23]: < 5%
- Activity (HepG2 [24]): inactive
- Activity [25]: Non-Toxic
- pIC50 (HeLa): 7.42
- Activity [26]: Non-Toxic
- selectivity ratio [27]: 9.89
- half-life at 10 µM [28]: 7.27 min
- pIC50 [29]: < 6.00
- Cp [30]: Bld
- half-life at 10 µM (carboxyl ester hydrolase): > 60 min
- pIC50 (Hepatocyte): 6.27
- half-life [31]: 154 min
- Ratio [32]: < 5%
- Drug metabolism [33]: Metabolite_Notdetected
- concentration at 2 h [34]: 1.38 ng/mL

SMILES: O=c1oc2ccccc2c(O)c1Cc1c(O)c2ccccc2oc1=O
- Activity (HepG2 [35]): inactive
